# Measured values of several laboratories.
# Observed: cell growth or viability
SMILES,cell line,technique,time,quantity,value
COc1ccc2c(c1)[nH]c1c(C)nccc12,BT-474,MTT,72 h,IC50,20.2 µM
N.N.[Cl][Pt][Cl],CCD 19Lu,,24 h,IC50,> 100 µM
CC[C@H](C)[C@@H]([C@@H](CC(=O)N1CCC[C@H]1[C@H](OC)[C@@H](C)C(=O)N[C@H](C)[C@@H](O)c1ccccc1)OC)N(C)C(=O)[C@@H](NC(=O)[C@H](C(C)C)N(C)C(=O)OCc1ccc(NC(=O)[C@H](C)NC(=O)[C@@H](NC(=O)CCc2cn(CCOCCOCCOCCOCC(=O)NCc3ccc(CN4C(=O)[C@H]5CC(=O)N[C@H](C(=O)O)CC(=O)NCC(=O)N[C@@H](CCCNC(=N)N)C(=O)NC[C@H]4C(=O)N5)cc3)nn2)C(C)C)cc1)C(C)C,M21,MTT,72 h,IC50,0.00694 µM
N.N.[Cl][Pt][Cl],B16-F10,MTT,,IC50,9.38 µM
CC[C@@H]1C(=O)N(C)c2cnc(Nc3ccc(C(=O)NC4CCN(C)CC4)cc3OC)nc2N1C1CCCC1,MB002,,7 days,IC50,0.0034 µM
CN[C@@H]1C[C@H]2O[C@@](C)([C@@H]1OC)n1c3ccccc3c3c4c(c5c6ccccc6n2c5c31)C(=O)NC4,KB 3-1,WST-1,5 days,Kb,0.004 µM
CC[C@H](Nc1nc(NCc2cnc(C)cc2C)c2ncn(C(C)C)c2n1)[C@@H](C)O,MB002,,7 days,IC50,0.277 µM
N.N.[Cl][Pt][Cl],M21,SRB,48 h,IC50,17 µM
Cc1sc2c(c1C)C(c1ccc(Cl)cc1)=N[C@@H](CC(=O)Nc1ccc(O)cc1)c1nnc(C)n1-2,MB002,,7 days,IC50,0.0126 µM
CC[C@H](C)[C@@H]([C@@H](CC(=O)N1CCC[C@H]1[C@H](OC)[C@@H](C)C(=O)N[C@H](C)[C@@H](O)c1ccccc1)OC)N(C)C(=O)[C@@H](NC(=O)[C@H](C(C)C)N(C)C(=O)CCc1cn(CCOCCOCCOCCOCC(=O)NCc2ccc(CN3C(=O)[C@H]4CC(=O)N[C@H](C(=O)O)CC(=O)NCC(=O)N[C@@H](CCCNC(=N)N)C(=O)NC[C@H]3C(=O)N4)cc2)nn1)C(C)C,M21,MTT,72 h,IC50,0.4 µM
